Data taken from ChEMBL document CHEMBL4311980, “Discovery of 2-isoxazol-3-yl-acetamide analogues as heat shock protein 90 (HSP90) inhibitors with significant anti-HIV activity” (Eur J Med Chem, 2019).
The source made the active and inactive calls. No cut-off for these calls is given here.

Experiments:
[1] = Cytotoxicity against human TZM-bl cells assessed as maximum non-cytotoxic concentration after 48 hrs by MTT assay; format: cell-based; conditions: read-out: MNCC
Procedure, shortened: (§1)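 Cells were seeded at 25,000/well in complete medium with compound at different concentrations, with untreated and DMSO controls, and incubated 48 h. MTT (5 mg/mL stock) was added for 4 h at 37 °C in the dark. Formazan was dissolved in isopropanol and A570 read. CC50 and highest non-cytotoxic concentration were derived from this assay.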

[2] = tested on: Human immunodeficiency virus 1; assay: Antiviral activity against HIV-1 NL4-3 infected in human TZM-bl cells assessed as reduction in viral replication at 1000 nM measured at 48 hrs post-infection by steady-glo reporter gene assay relative to control; format: functional; conditions: Human immunodeficiency virus 1, NL4-3, TZM-bl
Procedure, shortened: (§2)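 TZM-bl cells (0.15×10^6/well) were infected with 0.5 MOI HIV-1 NL4-3 12 h after seeding and treated at the highest non-cytotoxic concentration, which was set by MTT assay. At 48 h post-infection, cells were lysed and mixed 1:1 with Steady-Glo substrate, and luminescence was read.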

[3] = tested on: Human immunodeficiency virus 1; assay: Antiviral activity against HIV1 NL4-3 infected in human TZM-bl cells assessed as reduction in viral replication at 100 nM measured at 48 hrs post-infection by steady-glo reporter gene assay relative to control; format: functional; conditions: Human immunodeficiency virus 1, NL4-3, TZM-bl; procedure, shortened: as §2
[4] = Cytotoxicity against human CEM-GFP cells assessed as reduction in cell viability after 48 hrs by MTT assay; format: cell-based; procedure, shortened: as §1
[5] = tested on: Human immunodeficiency virus 1; assay: Antiviral activity against HIV-1 NL4-3 infected in human CEM-GFP cells assessed as suppression of viral replication by measuring reduction in p24 level measured at 72 hrs post-infection by ELISA; format: functional, organism-based; conditions: Human immunodeficiency virus 1, NL4-3, CEM-GFP
Procedure, shortened: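 Cells were incubated with 0.5 MOI virus in the presence of polybrene at 37 °C for 4 h with intermittent mixing, then washed and plated in complete RPMI-1640. Compound added at different concentrations, with untreated and DMSO controls. PBMC were PHA-activated. Supernatant p24 measured by capture ELISA (A450) at 72 h. % inhibition calculated relative to untreated cells.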

[6] = Therapeutic index, ratio of CC50 for human CEM-GFP cells to IC50 for antiviral activity against HIV-1 NL4-3 infected in human CEM-GFP cells; format: toxicity, cell-based; conditions: read-out: Ratio CC50/IC50
Procedure, shortened: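 IC50 was determined from p24 ELISA 72 h after 0.5 MOI HIV-1 NL4-3 infection with compound at different concentrations. Therapeutic index = CC50/IC50.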

[7] = tested on: Human immunodeficiency virus 1; assay: Antiviral activity against HIV1 NL4-3 infected in human TZM-bl cells assessed as reduction in viral replication at 500 nM measured at 48 hrs post-infection by steady-glo reporter gene assay relative to control; format: functional; conditions: Human immunodeficiency virus 1, NL4-3, TZM-bl; procedure, shortened: as §2
[8] = target: Protease (Human immunodeficiency virus 1) (UniProt Q9YQ12); assay: Inhibition of HIV-1 protease at 500 nM using synthetic peptide as substrate after 15 mins by fluorimetric based assay
Procedure, shortened: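 Cell-free fluorometric protease kit. HIV-1 protease was diluted in reaction buffer and loaded at 10 nmol/well with or without compound. Indinavir served as positive control, with untreated and DMSO controls. Fluorescence (Ex/Em 330/450 nm) was read 15 min after addition. n = 3.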

[9] = target: Human immunodeficiency virus type 1 reverse transcriptase (Human immunodeficiency virus 1) (UniProt Q72547); conditions: 500 nM

Chain of Protease (Human immunodeficiency virus 1) (Q9YQ12 as listed by the source): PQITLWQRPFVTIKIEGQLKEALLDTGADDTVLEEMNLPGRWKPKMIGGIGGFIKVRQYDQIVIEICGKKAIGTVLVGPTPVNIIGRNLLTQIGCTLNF

Compound | MNTC at 48 h [1] | inhibition at 1 µM [2] | inhibition at 0.1 µM [3] | other results
COc1ccc(NC(=O)Cc2cc(-c3ccccc3)on2)cc1 | 1000 nM | 59.6% |  | 
COC(=O)c1ccc(NC(=O)Cc2cc(-c3ccccc3)on2)cc1 | 100 nM |  | 27.7% | 
O=C(Cc1cc(-c2ccccc2)on1)Nc1ccc(Cl)cc1 | 100 nM |  | 49% | 
COc1ccc(-c2cc(CC(=O)Nc3cccc(C)c3)no2)cc1 | 1000 nM | 95.5% |  | CC50 at 48 h [4]: 15.7 µM; IC50 [5]: 0.284 µM; selectivity ratio [6]: 55.1
Cc1cccc(NC(=O)Cc2cc(-c3ccccc3)on2)c1 | 100 nM |  | 33.3% | 
O=C(Cc1cc(-c2ccccc2)on1)Nc1ccc(F)cc1 | 500 nM |  |  | inhibition at 0.5 µM [7]: 85.4%; CC50 at 48 h [4]: 11.8 µM; IC50 [5]: 0.0871 µM; selectivity ratio [6]: 136
CC(C)(C)NC(=O)[C@@H]1CN(Cc2cccnc2)CCN1C[C@@H](O)C[C@@H](Cc1ccccc1)C(=O)N[C@H]1c2ccccc2C[C@H]1O |  |  |  | inhibition [8]: Active
CCCNC(=O)Cc1cc(-c2ccccc2)on1 | 100 nM |  | 60.9% | 
O=C(Cc1cc(-c2ccccc2)on1)Nc1ccc(O)cc1 | 1000 nM | 13.4% |  | 
Cc1ccnc2c1NC(=O)c1cccnc1N2C1CC1 |  |  |  | inhibition [9]: Active
